# Screening results: PubChem BioAssay, several laboratories
# HCV NS3 hel inh: inhibitors of HCV NS3 helicase, primary screen, biochemical, Cy5 molecular beacon fluorescence | Hepatitis C virus NS3 helicase | NS3 helicase DNA unwinding | inhibition, % at 10.9 µM | 290,000 compounds, 0.56% hits;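 active = inhibition above the mean of all tested compounds plus 3 SD, set per campaign, cut at about 35% in these data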;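 also: 0% = DMSO wells and 100% = thioflavine S control wells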
#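 Measured by: Cy5 fluorescence, 0 and 60 min reads / Assay system: NS3 helicase fragment of HCV / Control set: low DMSO, high thioflavine S at 110 µM / Times: 1 h reaction at 25 °C, ATP-initiated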
# NSD2 inh: NSD2 histone methyltransferase inhibitors, primary screen, biochemical, AlphaScreen, single concentration, set 2; AID 743445, 2014; 310,000 compounds, 0.54% hits; inhibition, % at 12.5 µM; NSD2 peptide methylation, 120 min
# Target sequence (O96028 whole entry, looked up): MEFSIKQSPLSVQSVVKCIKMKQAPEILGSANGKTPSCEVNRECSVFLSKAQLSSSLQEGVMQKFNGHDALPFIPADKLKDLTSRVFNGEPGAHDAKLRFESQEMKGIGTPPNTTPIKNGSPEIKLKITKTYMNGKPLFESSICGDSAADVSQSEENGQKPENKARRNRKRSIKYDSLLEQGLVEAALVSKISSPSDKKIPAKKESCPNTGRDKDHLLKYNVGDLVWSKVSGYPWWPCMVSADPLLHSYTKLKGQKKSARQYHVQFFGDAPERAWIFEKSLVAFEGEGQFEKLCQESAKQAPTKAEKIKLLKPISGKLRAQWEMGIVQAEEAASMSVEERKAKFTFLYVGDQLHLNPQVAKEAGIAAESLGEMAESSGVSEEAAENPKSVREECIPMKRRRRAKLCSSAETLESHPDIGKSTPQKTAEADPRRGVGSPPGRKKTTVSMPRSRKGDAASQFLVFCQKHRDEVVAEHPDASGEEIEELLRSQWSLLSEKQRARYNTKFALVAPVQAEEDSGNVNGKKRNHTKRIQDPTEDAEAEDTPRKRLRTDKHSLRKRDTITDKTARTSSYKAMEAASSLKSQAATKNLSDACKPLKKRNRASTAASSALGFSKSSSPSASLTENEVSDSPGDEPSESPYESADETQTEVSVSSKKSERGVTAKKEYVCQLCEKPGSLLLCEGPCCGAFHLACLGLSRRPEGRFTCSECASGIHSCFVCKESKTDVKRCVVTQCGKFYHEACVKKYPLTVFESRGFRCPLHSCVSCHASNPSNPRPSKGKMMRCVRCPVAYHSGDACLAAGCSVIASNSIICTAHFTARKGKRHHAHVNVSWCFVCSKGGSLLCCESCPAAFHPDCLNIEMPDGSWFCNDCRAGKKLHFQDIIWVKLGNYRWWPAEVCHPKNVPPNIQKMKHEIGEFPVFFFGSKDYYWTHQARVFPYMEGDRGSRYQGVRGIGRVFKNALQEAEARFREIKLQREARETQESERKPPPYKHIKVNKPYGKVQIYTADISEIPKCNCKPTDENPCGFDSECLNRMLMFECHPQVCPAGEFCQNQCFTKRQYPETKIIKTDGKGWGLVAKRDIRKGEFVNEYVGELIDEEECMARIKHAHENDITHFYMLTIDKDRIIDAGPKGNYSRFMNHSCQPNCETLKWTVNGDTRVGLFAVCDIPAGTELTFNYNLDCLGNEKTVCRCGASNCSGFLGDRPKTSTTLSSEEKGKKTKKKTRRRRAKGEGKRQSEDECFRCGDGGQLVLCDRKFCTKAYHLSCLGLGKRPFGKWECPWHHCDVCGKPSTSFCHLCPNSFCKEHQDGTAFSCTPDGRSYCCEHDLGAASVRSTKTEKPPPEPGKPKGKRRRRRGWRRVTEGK
# Casp6 inh: human caspase-6 inhibitors, primary screen, biochemical, VEID-R110 fluorescence, single point, set 2. P55212. purified caspase-6, Z-VEID-R110 cleavage fluorescence. AID 686996, 2013. inhibition, % at 12.5 µM. 350,000 compounds, 0.53% hits;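 active = mean inhibition across replicates at least about 35%, with every replicate also reaching that limit, limit read from the data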;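 also: 0% = median of neutral control wells and 100% = no fluorescence left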
# DNMT1 inh: human DNMT1 methyltransferase inhibitors, primary screen, biochemical, molecular beacon, fluorescence, HinP1I cleavage, uHTS; 360,000 compounds, 0.83% hits; DNA (cytosine-5)-methyltransferase 1 (Homo sapiens), P26358; AID 588458, 2011; inhibition (reported as % activation of signal), % at 10 µM
# Beacon interf DR: spectral interference with molecular beacon fluorescence, dose response, artefact control for DNMT1 inhibitor project, biochemical, fluorescent molecular beacon. 200 tested, under 10 active. AID 602382, 2012. IC50, µM. shares compounds with DNMT1 inh. spectral interference counter-screen; call rule not given here
# DNMT1 inh conf: DNMT1 methyltransferase inhibitor retest, confirmation, biochemical, molecular beacon, fluorescence, single concentration; shares compounds with DNMT1 inh; DNMT1 molecular beacon HinP1I cleavage; inhibition, % at 10 µM; 2,300 compounds, 8% hits;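 active = average inhibition of at least 30% in the single-concentration confirmation test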
# Beacon interf: counter-screen for DNMT1 inhibitors: spectral interference; shares compounds with DNMT1 inh; DNMT1 molecular beacon spectral interference counterscreen, fluorescence 485/520; activation (fluorescence interference), % at 10 µM; 2,300 compounds, 1% hits; AID 602387;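 active = activation of at least 30% at 10 µM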;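 also: DNMT1 catalytic domain with a HinP1I cleavage step and a FAM/dabcyl DNA beacon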
# * = called active by the depositor; x = no result given. Shown are actives, neighbours in structure and some others; about 1.5% of the full set was active somewhere. Rule as the data show it, unless noted: active = inhibition above about 50%; inactive = the rest.
SMILES,HCV NS3 hel inh,NSD2 inh,Casp6 inh,DNMT1 inh,DNMT1 inh conf,Beacon interf,others
COc1ccc(OC)c2sc(NC(=O)c3ccc(Cl)s3)nc12,5,x,0,61*,6,0,
O=C(O)C[C@H]1C[C@H]2c3cc(NC(=O)c4ccc5c(c4)OCO5)ccc3O[C@H]2[C@H](CO)O1,x,x,1,x,x,x,
COC(=O)C1=C(O)/C(=C\c2ccc(CNC(=O)C(=O)Nc3ccc(C)cc3)o2)N=C1C,32,5,x,96*,4,4,
Cc1c(Cl)cnc(NC(=O)COC(=O)c2ccc([N+](=O)[O-])s2)c1Cl,5,18,17,63*,2,-3,
O=c1[nH]n2c(=O)c3c([nH]c2c1N=Nc1cccc(Cl)c1)CCC3,31,10,x,94*,5,-1,
O=C(C[C@H]1C/C=C\C[C@@H](Cc2ccc(F)cc2)C(=O)O[C@H](c2ccccc2)CNC1=O)N[C@@H](CO)Cc1ccccc1,x,x,x,85*,0,-6,
Cc1ccc(NC(=O)CN2C(=O)S/C(=C\c3ccc(-c4cccc(C(=O)O)c4C)o3)C2=O)cc1,22,x,x,x,x,x,
O=C(N/N=C/c1ccc(OCc2ccccc2)cc1)c1ccncc1,5,-3,1,2,x,x,
CC(=O)c1ccc2c(c1)C1C=CCC1C(c1ccncc1)N2 (stereo not drawn),17,5,x,-35,x,x,
CC1(NC(=O)CCc2nc3sc4c(c3c(=O)[nH]2)CCCC4)CCS(=O)(=O)C1 (stereo not drawn),x,0,29,54*,6,-4,
CC(C)c1ccc(NC(=O)C(c2ccccc2)N2CCOCC2)cc1 (stereo not drawn),x,x,-4,71*,2,4,
COc1ccc(NC(=O)Nc2ccc3c(c2)C(=O)N([C@H](C)CO)C[C@H](C)[C@H](CN(C)C(=O)NC2CCCCC2)OCCCC[C@H](C)O3)cc1,x,x,-1,x,x,x,
CCOc1cc(/C=C(\C#N)C(=O)Nc2cccc(C(=O)O)c2)ccc1OCc1ccc(Br)cc1,-9,-1,3,89*,104*,-1,Beacon interf DR=>99
CC(=O)N1[C@H](C(=O)Nc2ccccc2)[C@@H](CO)[C@@H]2Cn3c(ccc(C4=CCCC4)c3=O)[C@@H]21,x,x,-1,x,x,x,
O=C(CCCCCn1c(=S)[nH]c2cc3c(cc2c1=O)OCO3)N1CCN(c2ccccc2)CC1,23,0,0,66*,-2,-6,
O=C(CCS(=O)(=O)c1ccc(Br)cc1)NCCc1ccccc1,8,-1,-2,84*,11,3,
CO[C@@H]1CN(C)C(=O)c2cc(NC(=O)NC3CCCCC3)ccc2OC[C@H](C)N(CCc2ccccc2)C[C@H]1C,x,x,0,x,x,x,
CCOc1ccc(NS(=O)(=O)c2ccc(NS(=O)(=O)c3ccccc3)cc2)cc1,-17,-1,x,3,x,x,
Cc1ccc(NC(=O)CCN2CCN(C/C=C/c3ccccc3)CC2)cc1,-23,33,x,-2,x,x,
Cc1ccccc1NC(=O)Cn1nnc(S(=O)(=O)c2ccc(C(C)(C)C)cc2)c1N,-4,x,-2,61*,-1,2,
CCCCCCCCC(=O)c1c(OC)oc(C=O)cc1=O,x,6,72*,98*,38*,3,Beacon interf DR=>99
COc1ccc(NC(=O)CN2C(=O)/C(=C3\SC(=S)N(CCC(=O)O)C3=O)c3ccccc32)cc1,28,3,x,3,x,x,
O=C1C(=Cc2ccco2)CCCC1=Cc1ccco1,x,22,72*,100*,0,0,
COc1ccc(NC(=O)COc2ccc3c(C)cc(=O)oc3c2)cc1S(=O)(=O)N1CCCCC1,x,-7,-3,63*,-1,-9,
C[C@@H]1CCCCO[C@@H](CN(C)Cc2ccccc2)[C@@H](C)CN([C@@H](C)CO)C(=O)c2cc(NC(=O)CCCN(C)C)ccc2O1,x,x,0,x,x,x,
SMILES,HCV NS3 hel inh,NSD2 inh,Casp6 inh,DNMT1 inh,DNMT1 inh conf,Beacon interf,others
COc1ccccc1-c1cnc2c(c1)C(=O)N([C@H](C)CO)C[C@@H](C)[C@H](CN(C)C(=O)CC1CC1)O2,x,x,-1,x,x,x,
COc1cccc(OC)c1-c1nn2c(-c3ccco3)nnc2s1,10,-2,x,3,x,x,
CCOC(=O)c1sc(NC(=O)/C=C/c2c(F)cccc2Cl)nc1C,-9,0,0,60*,0,-2,
O=C(Nc1cccc(OC(F)(F)F)c1)c1ccc(-c2cccnc2)c2ccoc12,x,-3,0,69*,8,2,
CCn1ccnc1CN(C)Cc1cn(-c2ccc(C)cc2)nc1-c1ccc(F)cc1,-57,3,-1,60*,2,6,
Cc1nnc(-c2ccc(N3CCOCC3)c([N+](=O)[O-])c2)o1,x,1,x,2,x,x,
CCCOc1ccc(Cc2nn3c(=O)/c(=C/c4ccco4)sc3nc2=O)cc1,33,9,x,86*,5,4,
O=C(NC(Cc1ccccc1)C(=O)O)/C(=C\c1ccc(Br)cc1)NC(=O)c1ccc(Br)o1 (stereo not drawn),11,3,7,-1,x,x,
COc1ccc(S(=O)(=O)N2CCOCC2)cc1NC(=O)c1cccc(-n2cccc2)c1,x,4,-1,73*,0,-5,
Cc1ccc(-c2nn(CC(=O)NCc3cc(-c4nn(C)c(=O)c5ccccc45)ccc3C)c(=O)c3ccccc23)cc1,-4,0,x,57*,0,-5,
CN(C)CC#Cc1cccc(-c2nc(C(=O)N3CCN(Cc4ccccc4)CC3)cc3c2[C@H](CCO)N(S(=O)C(C)(C)C)C3)c1 (stereo partly drawn),x,x,2,x,x,x,
CCOc1cc2[nH]c(=S)n(CCC(=O)NC3CCCCC3)c(=O)c2cc1OCC,x,1,-3,51*,2,-1,
COc1cc(NC(=O)c2ccc(-c3cccnc3)c3ccoc23)cc(OC)c1OC,x,0,8,1,x,x,
Cc1cccc2sc(NNC(=O)c3cc(-c4cccs4)nc4ccccc34)nc12,13,x,-3,69*,2,1,
CSc1ncccc1C(=O)Nc1ncc(C)s1,6,4,-1,0,x,x,
CCC(=O)N1C[C@H](O)COC[C@H]2O[C@H](CC(=O)NCc3cc(F)cc(F)c3)CC[C@@H]21,x,x,-11,x,x,x,
CCc1nnc(NC(=O)CSc2nc(-c3ccccc3)cc(-c3ccc(F)cc3)c2C#N)s1,5,-1,x,52*,0,1,
Cc1ccc(OCc2nnc(SCC(=O)NC3CCCCC3)n2C)cc1,x,-2,x,0,x,x,
CCOC(=O)CSc1nsc(SCC(=O)OCC)c1C#N,0,1,x,76*,-1,5,
Cc1cc(N2CCOCC2)nc(N2CCOCC2)c1C#N,x,-2,2,4,x,x,
